Reference: ChEMBL document CHEMBL1123566, “Synthesis and cardiac electrophysiological activity of 2- and 3-[(substituted phenyl)alkyl]quinuclidines. Structure-activity relationships” (1987)

Columns and labels:
Canis familiaris [1] = organism: Canis familiaris; experiment: In vitro electrophysiological evaluation in canine cardiac Purkinje fibres reported as percent change Vmax at 10 uM at concentration range of 0.1-10 uM; Minimal (<10% decrease or increase in V max).; assay type: functional; conditions: Canis lupus familiaris, Purkinje fiber
Procedure, shortened: (§1)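 Canine cardiac Purkinje fibres, intracellular microelectrode recording, paced at a basic cycle length of 1 s. APD95 and Vmax read simultaneously. Compound: 10 mM stock in deionized water, diluted into Tyrode's solution, tested over the stated concentration range. Each fibre used once as its own control. Result is % change from control, given at 10 µM or as the maximum with its concentration. M = <10% decrease or an increase in Vmax.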

Canis familiaris [2] = experiment: Conduction time was determined by intraduodenal administration of 30 mg/kg (high dose) of compound in anesthetized dogs. Value was reported for experiment 3; assay type: functional, Canis lupus familiaris
Procedure, shortened: (§2)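 Anesthetized dogs; compound given intraduodenally, generally as two doses, the second a cumulative (high) dose. LV functional refractory period and conduction time measured 15, 30 and 45 min after dosing; heart rate and blood pressure measured during nonpacing intervals. Values are % change from control, given per individual animal. Active if FRP or CT prolonged by ≥12%.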

Canis familiaris [3] = organism: Canis familiaris; experiment: In vitro electrophysiological evaluation in canine cardiac Purkinje fibres reported as percent change Vmax at 10 uM at concentration range of 1-100 uM; Minimal (<10% decrease or increase in V max).; assay type: functional; conditions: Canis lupus familiaris, Purkinje fiber; procedure, shortened: as §1
Canis familiaris [4] = experiment: Left ventricular refractory period was determined by intraduodenal administration of 10 mg/kg (low dose) of compound in anesthetized dogs. Value was reported for experiment 3; assay type: functional, Canis lupus familiaris, Cardiac ventricle
Procedure, shortened: (§3)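 Anesthetized dogs received two intraduodenal doses, the second cumulative (low dose/high dose). Left ventricular FRP and CT were measured 15, 30 and 45 min after dosing. Heart rate and mean blood pressure were taken during nonpacing intervals. Values are percent change from control. The vehicle was 5% dextrose in water/tragacanth. Activity was defined as ≥12% prolongation of FRP or CT.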

Canis familiaris [5] = experiment: Mean arterial blood pressure was determined by intraduodenal administration of two dosages of 30 mg/kg of compound in anesthetized dogs. Value was reported for experiment 2; assay type: functional, Canis lupus familiaris; procedure, shortened: as §3
Canis familiaris [6] = experiment: Mean arterial blood pressure was determined by intraduodenal administration of two dosages of 10 mg/kg of compound in anesthetized dogs. Value was reported for experiment 3; assay type: functional, Canis lupus familiaris
Canis familiaris [7] = experiment: Heart rate was determined by intraduodenal administration of two dosages of 10 mg/kg of compound in anesthetized dogs. Value was reported for experiment 3; assay type: functional, Canis lupus familiaris; procedure, shortened: as §2
Canis familiaris [8] = experiment: Heart rate was determined by intraduodenal administration of two dosages of 30 mg/kg of compound in anesthetized dogs. Value was reported for experiment 3; assay type: functional, Canis lupus familiaris; procedure, shortened: as §2
Canis familiaris [9] = experiment: Heart rate was determined by intraduodenal administration of two dosages of 30 mg/kg of compound in anesthetized dogs. Value was reported for experiment 1; assay type: functional, Canis lupus familiaris; procedure, shortened: as §2
Canis familiaris [10] = experiment: Left ventricular refractory period was determined by intraduodenal administration of 30 mg/kg (high dose) of compound in anesthetized dogs. Value was reported for experiment 1; assay type: functional, Canis lupus familiaris, Cardiac ventricle; procedure, shortened: as §3
Canis familiaris [11] = experiment: Conduction time was determined by intraduodenal administration of 30 mg/kg (high dose) of compound in anesthetized dogs. Value was reported for experiment 2; assay type: functional, Canis lupus familiaris; procedure, shortened: as §2
Canis familiaris [12] = experiment: Left ventricular refractory period was determined by intraduodenal administration of 10 mg/kg (low dose) of compound in anesthetized dogs. Value was reported for experiment 2; assay type: functional, Canis lupus familiaris, Cardiac ventricle; procedure, shortened: as §3
Canis familiaris [13] = organism: Canis familiaris; experiment: In vitro electrophysiological evaluation in canine cardiac Purkinje fibres reported as % change for action potential duration at a concentration of 10 uM; assay type: functional, Canis lupus familiaris, Purkinje fiber; procedure, shortened: as §1
Canis familiaris [14] = organism: Canis familiaris; experiment: In vitro electrophysiological evaluation in canine cardiac Purkinje fibres reported as percent change Vmax at concentration range of 0.1-10 uM; Minimal (<10% decrease or increase in V max).; assay type: functional; conditions: Canis lupus familiaris; Purkinje fiber; procedure, shortened: as §1
Canis familiaris [15] = experiment: Left ventricular refractory period was determined by intraduodenal administration of 10 mg/kg (low dose) of compound in anesthetized dogs. Value was reported for experiment 1; assay type: functional, Canis lupus familiaris, Cardiac ventricle; procedure, shortened: as §3
Canis familiaris [16] = organism: Canis familiaris; experiment: In vitro electrophysiological evaluation in canine cardiac ventricular muscle reported as maximum % change for functional refractory period (FRP) at 0.1-10 uM concentration range; concentration at which it occurred is 10 uM; design: species or system Canis lupus familiaris, Muscle tissue
Procedure, shortened: (§4)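 Canine right ventricle and papillary muscle strips in oxygenated Tyrode's solution, fitted with stimulating and recording electrodes. The extra-stimulus conduction-interval method was adapted for in vitro use. FRP and CT were read from a conduction-interval curve before and after various compound concentrations, and expressed as percent change from control. Compounds were taken from 10 mM deionized-water stock into Tyrode's. Each strip was used once as its own control.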

Canis familiaris [17] = experiment: Left ventricular refractory period was determined by intraduodenal administration of 30 mg/kg (high dose) of compound in anesthetized dogs. Value was reported for experiment 2; assay type: functional, Canis lupus familiaris, Cardiac ventricle; procedure, shortened: as §3
Canis familiaris [18] = organism: Canis familiaris; experiment: In vitro electrophysiological evaluation in canine cardiac Purkinje fibres reported as percent change Vmax at 10 uM at concentration range of 1-100 uM.; assay type: functional; conditions: Canis lupus familiaris, Purkinje fiber; procedure, shortened: as §1
Canis familiaris [19] = organism: Canis familiaris; experiment: In vitro electrophysiological evaluation in canine cardiac ventricular muscle reported as % change for the functional refractory period (FRP) at 10 uM at concentration range of 0.1-10 uM; design: species or system Canis lupus familiaris, Muscle tissue; procedure, shortened: as §4
Canis familiaris [20] = experiment: Conduction time was determined by intraduodenal administration of 10 mg/kg (low dose) of compound in anesthetized dogs. Value was reported for experiment 3; assay type: functional, Canis lupus familiaris; procedure, shortened: as §2
Canis familiaris [21] = organism: Canis familiaris; experiment: In vitro electrophysiological evaluation in canine cardiac Purkinje fibres reported as percent change Vmax at concentration range of 1-100 uM; conduction block; assay type: functional; conditions: Canis lupus familiaris; Purkinje fiber; procedure, shortened: as §1
Canis familiaris [22] = experiment: Left ventricular refractory period was determined by intraduodenal administration of 30 mg/kg (high dose) of compound in anesthetized dogs. Value was reported for experiment 3; assay type: functional, Canis lupus familiaris, Cardiac ventricle; procedure, shortened: as §3
Canis familiaris [23] = experiment: Mean arterial blood pressure was determined by intraduodenal administration of two dosages of 10 mg/kg of compound in anesthetized dogs. Value was reported for experiment 1; assay type: functional, Canis lupus familiaris; procedure, shortened: as §3
Canis familiaris [24] = experiment: Heart rate was determined by intraduodenal administration of two dosages of 10 mg/kg of compound in anesthetized dogs. Value was reported for experiment 2; assay type: functional, Canis lupus familiaris; procedure, shortened: as §2
Canis familiaris [25] = organism: Canis familiaris; experiment: In vitro electrophysiological activity in canine cardiac occurred is 100 uM; assay type: functional, Canis lupus familiaris, Heart
Canis familiaris [26] = experiment: Conduction time was determined by intraduodenal administration of 30 mg/kg (high dose) of compound in anesthetized dogs. Value was reported for experiment 1; assay type: functional, Canis lupus familiaris; procedure, shortened: as §2
Canis familiaris [27] = organism: Canis familiaris; experiment: In vitro electrophysiological evaluation in canine cardiac ventricular muscle reported as maximum % change for conduction time(CT) at 0.1-10 uM concentration range; Minimal (<10% decrease or increase in CT).; assay type: functional, Canis lupus familiaris, Muscle tissue; procedure, shortened: as §4
Canis familiaris [28] = organism: Canis familiaris; experiment: In vitro electrophysiological activity in canine cardiac occurred is 10 uM; assay type: functional, Canis lupus familiaris, Heart
Canis familiaris [29] = experiment: Mean arterial blood pressure was determined by intraduodenal administration of two dosages of 10 mg/kg of compound in anesthetized dogs. Value was reported for experiment 2; assay type: functional, Canis lupus familiaris; procedure, shortened: as §3
Canis familiaris [30] = experiment: Conduction time was determined by intraduodenal administration of 10 mg/kg (low dose) of compound in anesthetized dogs. Value was reported for experiment 1; assay type: functional, Canis lupus familiaris; procedure, shortened: as §2
Canis familiaris [31] = experiment: Mean arterial blood pressure was determined by intraduodenal administration of two dosages of 30 mg/kg of compound in anesthetized dogs. Value was reported for experiment 1; assay type: functional, Canis lupus familiaris; procedure, shortened: as §3
Canis familiaris [32] = experiment: Mean arterial blood pressure was determined by intraduodenal administration of two dosages of 30 mg/kg of compound in anesthetized dogs. Value was reported for experiment 3; assay type: functional, Canis lupus familiaris
Canis familiaris [33] = experiment: Heart rate was determined by intraduodenal administration of two dosages of 10 mg/kg of compound in anesthetized dogs. Value was reported for experiment 1; assay type: functional, Canis lupus familiaris; procedure, shortened: as §2
Canis familiaris [34] = organism: Canis familiaris; experiment: In vitro electrophysiological evaluation in canine cardiac ventricular muscle reported as % change for conduction time(CT) at 10 uM at 0.1-10 uM concentration range; Minimal (<10% decrease or increase in CT).; assay type: functional, Canis lupus familiaris, Muscle tissue
Canis familiaris [35] = experiment: Heart rate was determined by intraduodenal administration of two dosages of 30 mg/kg of compound in anesthetized dogs. Value was reported for experiment 2; assay type: functional, Canis lupus familiaris; procedure, shortened: as §2
Canis familiaris [36] = experiment: Conduction time was determined by intraduodenal administration of 10 mg/kg (low dose) of compound in anesthetized dogs. Value was reported for experiment 2; assay type: functional, Canis lupus familiaris; procedure, shortened: as §2

## CC(=O)C(CC1C(=O)C2CCN1CC2)C(=O)c1ccc(Cl)cc1.Cl (stereo unspecified)
Canis familiaris [1]
  Vmax: < 10%
Canis familiaris [2]
  CT: 13%
Canis familiaris [3]
  Vmax: < 10%
Canis familiaris [4]
  LV FRP: 11%
Canis familiaris [5]
  Mean blood pressure: -16%
Canis familiaris [6]
  Mean blood pressure: 7%
Canis familiaris [7]
  HR: -15%
Canis familiaris [8]
  HR: -22%
Canis familiaris [9]
  HR: 2%
Canis familiaris [10]
  LV FRP: 1%
Canis familiaris [11]
  CT: 7%
Canis familiaris [12]
  LV FRP: 11%
Canis familiaris [13]
  APD95: 23%
Canis familiaris [14]
  Vmax: < 10%
Canis familiaris [15]
  LV FRP: 4%
Canis familiaris [16]
  FRP: 24%
Canis familiaris [17]
  LV FRP: 18%
Canis familiaris [18]
  Vmax: -10%
Canis familiaris [19]
  FRP: 24%
Canis familiaris [20]
  CT: 8%
Canis familiaris [21]
  Vmax: 100%
Canis familiaris [22]
  LV FRP: 15%
Canis familiaris [23]
  Mean blood pressure: -5%
Canis familiaris [24]
  HR: -14%
Canis familiaris [25]
  APD95: -16%
Canis familiaris [26]
  CT: 9%
Canis familiaris [27]
  CT: <10%
Canis familiaris [28]
  APD95: 23%
Canis familiaris [29]
  Mean blood pressure: -4%
Canis familiaris [30]
  CT: 3%
Canis familiaris [31]
  Mean blood pressure: -6%
Canis familiaris [32]
  Mean blood pressure: 7%
Canis familiaris [33]
  HR: 1%
Canis familiaris [34]
  CT: <10%
Canis familiaris [35]
  HR: -28%
Canis familiaris [36]
  CT: 0%
